Published values of several laboratories.
Each line is one published result; the experiments were not run side by side.
Target: 5-hydroxytryptamine receptor 2A (HTR2A, Homo sapiens, UniProt P28223)
Tested at: 10 µM

| Compound | assay | measurement | result |
| --- | --- | --- | --- |
| COCCN(CCOC)C(=O)[C@@]12C[C@@H]1[C@@H](n1cnc3c(N)nc(Cl)nc31)[C@H](O)[C@@H]2O | ligand displacement, radioligand | inhibition | 3% |
| COc1cc2c3c(c1OC)-c1cc4c(cc1CC3N(C)CC2)OCO4 (racemic) | ligand displacement, radioligand | inhibition | 89.3% |
| Nc1c(C(=O)NCc2ccc(C(=O)NCCCC3CCCCC3)cc2)cnn1-c1ccccc1 | ligand displacement | inhibition | 23.7% |
| COCCN(CCOC)C(=O)[C@@]12C[C@@H]1[C@@H](n1cnc3c(NC(C4CC4)C4CC4)nc(Cl)nc31)[C@H](O)[C@@H]2O | ligand displacement, radioligand | inhibition | 0% |
| Nc1ncc(-c2nc(N3CCOCC3)nc(N3CCOCC3)n2)c(C(F)F)n1 | cell-free assay, radioligand | remaining signal | 98.1% |
| CCN(CC)CCCC[C@H](NC(=O)[C@H](CC(C)C)NC(=O)[C@H](C)NC(=O)[C@H](Cc1ccccc1)NC(=O)c1ccc(C(C)(C)C)cc1)C(=O)N[C@@H](CO)C(=O)OC | ligand displacement, radioligand | inhibition | 39% |
| Clc1ccc2c(C3CCN(CCc4c[nH]c5ccccc45)CC3)c[nH]c2c1 | ligand displacement, radioligand | inhibition | 99% |
| CSC[C@@]12C[C@@H]1[C@@H](n1cnc3c(NC(C4CC4)C4CC4)nc(I)nc31)[C@H](O)[C@@H]2O | ligand displacement, radioligand | inhibition | 24% |
| CCc1ccccc1C(=O)Nc1n[nH]c2c(C)c(F)c(C3C(C#N)=C(C)N(C)C(C)=C3C#N)cc12 | ligand displacement | inhibition | 14.8% |
| COCc1c(-c2cc3cc(C)cc(OC)c3s2)c2c(N)ncnn2c1CN1CCNC(=O)C1 | ligand displacement, radioligand | inhibition | 23% |
